The record followed here is ChEMBL document CHEMBL1124995, “Synthesis and pharmacology of the enantiomers of cis-7-hydroxy-3-methyl-2-(dipropylamino)tetralin” (J Med Chem, 1990).

Experiment [1] has as its target T1, D(2) dopamine receptor (Bos taurus, UniProt P20288). The experiment can be described thus: Binding affinity of [3H]spiroperidol to striatal Dopamine receptor D2 binding sites. In a few lines: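 Calf striatal membranes, 1.5–2 mg/tube. Competition with [3H]spiroperidol (100 μL of 10 nM added to 1 mL) in Tris-HCl buffer with EDTA, NaCl, KCl, CaCl2, MgCl2, pH 7.2, run in triplicate. Incubated 40 min at 37 °C. Nonspecific binding with 1 μM (+)-butaclamol. GF/B filtration, scintillation counting; pIC50 as mean ± SEM.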

Experiment [2] relates to Rattus norvegicus. The experiment can be described thus: In vivo effect of 5-HTP accumulation in nonpretreated rat limbic system at the dose of 50 umol/kg, sc. Format: functional. In outline:
(§1)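 Untreated rats given test drug 50 μmol/kg sc 65 min before death, and NSD 1015 (decarboxylase inhibitor) 100 mg/kg ip 30 min before death. DOPA and 5-HTP in limbic, striatal and cortical regions measured by HPLC with electrochemical detection. Values are % of saline controls, mean ± SEM, n = 4. ANOVA with Fisher's test.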

Experiment [3] deals with Rattus norvegicus. The experiment can be described thus: Effect of locomotor activity in reserpine pretreated rats at the dose of 50.0uM/Kg, sc ip after count of 30 minute. Format: functional. In outline:
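Rats given reserpine 5 mg/kg sc 18 h beforehand, then test drug sc immediately before the session. Photocell motility counts accumulated over 30 min, mean ± SEM, n = 3-4. In one arm haloperidol 0.3 mg/kg sc was given 30 min before drug. ANOVA with Fisher's test against controls.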

Experiment [4] concerns Rattus norvegicus. The experiment in a line: In vivo effect of DOPA accumulation in nonpretreated rat limbic system at the dose of 50 umol/kg, sc ip. Format: functional. In outline:
as §1

Experiment [5] has as its system Rattus norvegicus. The experiment in a line: In vivo effect of DOPA accumulation in nonpretreated rat cortex at the dose of 50 umol/kg, sc ip. Format: functional. In outline:
as §1

Experiment [6] has as its system Rattus norvegicus. The experiment in a line: Effect of locomotor activity in nonpretreated rats at the dose of 50.0uM/Kg, sc. Format: functional. In outline:
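Untreated rats given test drug sc 5 min before the session. Photocell motility boxes recorded accumulated counts over 30 min, with gross behaviour observed. Activity expressed as % of saline controls, mean ± SEM. ANOVA with Fisher's test.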

Experiment [7] has as its system Rattus norvegicus. The experiment can be described thus: In vivo effect of 5-HTP accumulation in nonpretreated rat striatum at the dose of 50 umol/kg, sc. It is filed as functional. In outline:
as §1

In experiment [8] the test system is Rattus norvegicus. The experiment in a line: In vivo effect of 5-HTP accumulation in nonpretreated rat cortex at the dose of 50 umol/kg, sc. Format: functional. In outline:
as §1

Experiment [9] deals with T1, D(2) dopamine receptor. The experiment can be described thus: Binding affinity of [3H]NPA to striatal Dopamine receptor D2. In outline: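 Calf striatal membranes (homogenised in Tris salt buffer pH 7.4, preincubated 30 min at 35 °C, washed), 1.5–2 mg/tube. Competition with [3H]NPA (100 μL of 5 nM added to 1 mL) in 50 mM Tris-HCl, 1 mM EDTA, 4 mM MgCl2, 0.01% ascorbic acid, pH 7.2. Incubated 45 min at 25 °C. Nonspecific binding with 1 μM (+)-butaclamol. Filtration, scintillation counting; pIC50 as mean ± SEM.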

The subject of experiment [10] is Rattus norvegicus. The experiment in a line: In vivo effect of DOPA accumulation in nonpretreated rat striatum at the dose of 50 umol/kg, sc ip. It is filed as functional. In a few lines:
as §1

The test system of experiment [11] is Rattus norvegicus. The experiment in a line: Effect of locomotor activity in reserpine pretreated rats at the dose of 25.0uM/Kg, sc ip after count of 30 minute. It is filed as functional. In a few lines:
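Reserpine 5 mg/kg sc given 18 h before; test drug sc immediately before session; haloperidol 0.3 mg/kg sc injected 30 min before test drug. Photocell motility boxes, accumulated counts over 30 min, with gross behaviour observed through mirror; mean ± SEM, n = 3-4; Anova with Fischer's test versus saline controls. Injection volume 5 mL/kg, near-neutral pH.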

T1 sequence (P20288 whole entry): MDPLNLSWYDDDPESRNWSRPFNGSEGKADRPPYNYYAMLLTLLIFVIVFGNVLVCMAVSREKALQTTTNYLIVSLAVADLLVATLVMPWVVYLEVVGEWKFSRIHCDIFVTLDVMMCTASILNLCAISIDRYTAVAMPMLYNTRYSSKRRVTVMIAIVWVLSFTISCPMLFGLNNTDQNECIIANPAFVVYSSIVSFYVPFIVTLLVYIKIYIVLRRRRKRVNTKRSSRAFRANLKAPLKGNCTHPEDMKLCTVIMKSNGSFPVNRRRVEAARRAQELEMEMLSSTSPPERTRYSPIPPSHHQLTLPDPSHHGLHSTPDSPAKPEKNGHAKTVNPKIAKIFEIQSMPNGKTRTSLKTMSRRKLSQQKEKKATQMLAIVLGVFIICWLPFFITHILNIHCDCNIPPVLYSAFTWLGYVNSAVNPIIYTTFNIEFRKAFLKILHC

For the compound `CCCN(CCC)[C@@H]1Cc2cc(O)ccc2C[C@H]1C` (racemic), the IC50 at D(2) dopamine receptor [1] is 26.9 µM; at D(2) dopamine receptor [9], 1.02 µM. In addition, the Control with Rattus norvegicus [2] turned out to be 136%; with Rattus norvegicus [4] it was 146%; in the experiment on Rattus norvegicus [5], 217%; with Rattus norvegicus [7], 117%; in the experiment on Rattus norvegicus [8], 147%; in the experiment on Rattus norvegicus [10] it was 247%. Also, the Activity with Rattus norvegicus [3] was 331 µM/kg; in the experiment on Rattus norvegicus [6], 147 µM/kg.
With `O=C(CCCN1CCC(O)(c2ccc(Cl)cc2)CC1)c1ccc(F)cc1` [HALOPERIDOL], the Activity in the experiment with Rattus norvegicus [11] was found to be 573 counts/30 min.

The IC50 is the concentration needed to halve the response being measured. Read a low IC50 as higher potency.
